According to paper PMC3107735 (Biochemistry, 2011):
Where “and” joins values, the source holds several entries; their conditions need not be identical. Equal values may be shown once.

Legend:
[1] = molecular target: T1, thrombin (Bos taurus, UniProt P00735); test: Isothermal titration calorimetry; type: binding, bovine; details: for Ka / N (stoichiometry of binding) / ΔH / -TΔS / ΔG: thrombin in cell, 25°C; for Ka / N (stoichiometry of binding) / ΔH: pH 7.4; for -TΔS: computed from ΔG-ΔH; for ΔG: obtained from KA
[2] = molecular target: aptamer-thrombin complex (Bos taurus, UniProt P00735); test: ITC, ligand titrated into pre-formed aptamer-thrombin complex; type: binding, bovine; details: apt-thrombin in cell, 25°C; for Ka / N (stoichiometry of binding) / ΔH: pH 7.4; for -TΔS: computed from ΔG-ΔH; for ΔG: obtained from KA
[3] = molecular target: TM45-thrombin (Bos taurus, UniProt P00735); test: ITC, ligand titrated into TMEGF45-thrombin complex; type: binding, bovine; details: TM45-thrombin in cell, 25°C; for Ka / N (stoichiometry of binding) / ΔH: pH 7.4; for -TΔS: computed from ΔG-ΔH; for ΔG: obtained from KA
[4] = molecular target: T1, thrombin; details: DSC; increases from 57°C for thrombin; cited from earlier work
[5] = molecular target: PPACK-thrombin (Bos taurus, UniProt P00735); test: ITC, ligand titrated into PPACK-thrombin; type: binding, bovine; details: ppack-thrombin in cell, 25°C; for Ka / N (stoichiometry of binding) / ΔH: pH 7.4; for -TΔS: computed from ΔG-ΔH; for ΔG: obtained from KA
Summary of the method: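 Bovine α-thrombin treated with PPACK (1.1 μmol per 1 mL fraction, 3 h shaking, room temperature), re-purified by size exclusion the same day, and held at 6.5 μM in the cell (BCA). Buffer was 50 mM Bis-tris propane pH 7.4, 150 mM NaCl, 2.5 mM CaCl2. Degassed ligand at 65-70 μM was injected at 25°C with a 180 s initial delay. Heats were integrated and corrected for dilution; ΔG came from Ka and -TΔS from ΔG-ΔH.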

[6] = molecular target: T1, thrombin; test: Differential scanning calorimetry; set-up: species or system bovine; details: DSC; 25 μM thrombin; thrombin alone 56.9°C or 57.9°C (Figure 6 legend)

CCC1CCN(C(=O)[C@H](CCCNC(=N)N)NS(=O)(=O)c2cccc3c(N(C)C)cccc23)CC1 [DAPA, dansyl-L-arginine-(3-ethyl-1,5-pantanediyl) amide]
Ka ([1]; with 2.5 mM calcium): 4.5 ± 0.5 ×10^7 M^-1
N (stoichiometry of binding) ([1]; with 2.5 mM calcium): 0.9 ± 0.1
ΔH ([1]; with 2.5 mM calcium): -6.2 ± 0.04 kcal/mol
-TΔS ([1]; with 2.5 mM calcium): -4.2 ± 0.1 kcal/mol
ΔG ([1]; with 2.5 mM calcium): -10.4 ± 0.1 kcal/mol
Ka ([1]; without calcium): 4.5 ± 2.5 ^1 ×10^7 M^-1
N (stoichiometry of binding) ([1]; without calcium): 0.9 ± 0.1
-TΔS ([1]; without calcium): -4.4 ± 0.6 kcal/mol
ΔG ([1]; without calcium): -10.3 ± 0.4 kcal/mol
Ka ([2]; with 2.5 mM calcium): 5.6 ± 2.1 ×10^7 M^-1
N (stoichiometry of binding) ([2]; with 2.5 mM calcium): 1.06 ± 0.08
ΔH ([2]; with 2.5 mM calcium): -4.8 ± 0.2 kcal/mol
-TΔS ([2]; with 2.5 mM calcium): -5.7 ± 0.4 kcal/mol
ΔG ([2]; with 2.5 mM calcium): -10.5 ± 0.3 kcal/mol
Ka ([2]; without calcium): 5.8 ± 0.37 ×10^7 M^-1
N (stoichiometry of binding) ([2]; without calcium): 1.11 ± 0.1
ΔH ([2]; without calcium): -4.2 ± 0.3 kcal/mol
-TΔS ([2]; without calcium): -6.4 ± 0.7 kcal/mol
ΔG ([2]; without calcium): -10.6 ± 0.4 kcal/mol
Ka ([3]; with 2.5 mM calcium): 5.9 ± 2.2 ×10^7 M^-1
N (stoichiometry of binding) ([3]; with 2.5 mM calcium): 1.00 ± 0.06
ΔH ([3]; with 2.5 mM calcium): -5.0 ± 0.1 kcal/mol
-TΔS ([3]; with 2.5 mM calcium): -5.5 ± 0.2 kcal/mol
ΔG ([3]; with 2.5 mM calcium): -10.5 ± 0.2 kcal/mol
Ka ([3]; without calcium): 5.0 ± 1.8 ×10^7 M^-1
N (stoichiometry of binding) ([3]; without calcium): 0.86 ± 0.02
ΔH ([3]; without calcium): -4.5 ± 0.2 kcal/mol
-TΔS ([3]; without calcium): -6.0 ± 0.4 kcal/mol
ΔG ([3]; without calcium): -10.5 ± 0.2 kcal/mol

NC(N)=NCCC[C@H](NC(=O)[C@@H]1CCCN1C(=O)[C@H](N)Cc1ccccc1)C(=O)CCl [PPACK, DPhe-Pro-Arg-chloromethyl ketone]
Tm of thrombin with ligand bound at the active site [4]: 70 °C

GGTTGGTGTGGTTGG [aptamer]
N (stoichiometry of binding) ([1]; with 2.5 mM calcium): 0.87 ± 0.04
ΔH ([1]; with 2.5 mM calcium): -22.4 ± 0.1 kcal/mol
-TΔS ([1]; with 2.5 mM calcium): 12.6 ± 1.0 kcal/mol
ΔG ([1]; with 2.5 mM calcium): -9.8 ± 0.1 kcal/mol
Ka ([1]; without calcium): 0.9 ± 0.2 ×10^7 M^-1
N (stoichiometry of binding) ([1]; without calcium): 0.96 ± 0.1
ΔH ([1]; without calcium): -20.2 ± 0.8 kcal/mol
ΔH ([1]; without calcium, listed as DNA aptamer): -20.2 kcal/mol
-TΔS ([1]; without calcium): 10.5 ± 0.9 kcal/mol
ΔG ([1]; without calcium): -9.7 ± 0.2 kcal/mol
Ka ([5]; with 2.5 mM calcium): 1.4 ± 0.6 ×10^7 M^-1
N (stoichiometry of binding) ([5]; with 2.5 mM calcium): 0.9 ± 0.1
ΔH ([5]; with 2.5 mM calcium): -21.0 ± 0.3 kcal/mol
-TΔS ([5]; with 2.5 mM calcium): 11.3 ± 0.004 kcal/mol
ΔG ([5]; with 2.5 mM calcium): -9.7 ± 0.3 kcal/mol
Ka ([5]; without calcium): 0.8 ± 0.1 ×10^7 M^-1
N (stoichiometry of binding) ([5]; without calcium): 0.98 ± 0.02
ΔH ([5]; without calcium): -17.7 ± 1.1 kcal/mol
-TΔS ([5]; without calcium): 8.3 ± 1.2 kcal/mol
ΔG ([5]; without calcium): -9.4 ± 0.8 kcal/mol
melting (denaturation) temperature of thrombin with ligand bound at exosite 1 [6]: 57.9 °C and 58.7 °C

calcium
change in heat upon addition to thrombin in the cell (ITC) ([1]; calcium added to thrombin in the cell): no measurable direct binding
